Data reported in ChEMBL document CHEMBL4819027, “Design, synthesis and biological evaluation of novel 2-(4-(1H-indazol-6-yl)-1H-pyrazol-1-yl)acetamide derivatives as potent VEGFR-2 inhibitors” (Eur J Med Chem, 2021).
Active and inactive are the calls of the source. The calls are words filed in the database; no cut-off is given here.

How the values were obtained:
[1] = target: T1, Vascular endothelial growth factor receptor 2 (Homo sapiens, UniProt P35968); assay: Inhibition of VEGFR2 in human HGC-27 cells assessed as reduction in VEGFR-2 phosphorylation after 24 hrs by westernblot analysis; type: cell-based
Summary of the method: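 HGC-27 cells (1.0 × 10⁶ per 60 mm dish) were treated 24 h with 0.1% DMSO or compound (0.1, 0.5, 1 μM). RIPA lysates with phosphatase inhibitor were quantified by BCA and resolved on 8–12% SDS-PAGE onto nitrocellulose. Blots were probed for p-VEGFR-2 (Tyr1175), p-PI3K (Tyr607), p-AKT (Thr308) and p-mTOR (Ser2448), with ECL detection and densitometry; mean ± SEM.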

HGC-27 [2] = assay: Antiproliferative activity against human HGC-27 cells assessed as cell growth inhibition after 72 hrs by MTT assay; type: functional, cell-based; conditions: HGC-27, 72 h
Summary of the method: (§1)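 Log-phase cells were seeded at 5 × 10³ per well and attached 24 h. HT-29 and GES-1 were grown in DMEM-based medium, A549/HepG2/HGC-27 in RPMI-1640, HUVEC in ECM with ECGS; all media had 10% FBS. Cells were exposed to graded compound concentrations for 72 h at 37 °C. MTT (5 mg/mL stock) was added for 4 h, formazan dissolved in DMSO, and A490 read. IC50 was obtained by nonlinear sigmoidal regression; mean ± S.E. of three experiments.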

HUVEC [3] = assay: Antiangiogenic activity against HUVEC cells assessed as reduction in VEGF-induced tube length at 1 to 10 uM incubated for 12 hrs by matrigel-based assay; type: functional, cell-based; conditions: Homo sapiens, dose 1-10 µM
Summary of the method: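 HUVECs at 4 × 10⁵ cells/mL seeded on Matrigel that had been polymerized 1 h at 37 °C. Cells were stimulated with 20 ng/mL VEGF and treated with compound (1, 2.5, 5 and 10 μM) or 0.1% DMSO vehicle for 12 h at 37 °C. Tubes were imaged by inverted microscopy. Tube length, surface area and branch points were quantified as pixel area.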

HGC-27 [4] = assay: Induction of apoptosis in human HGC-27 cells assessed as necrotic cells level at 1 uM incubated for 24 hrs by propidium iode and annexin V-FITC staining based flow cytometry (reference value: 1.64%); type: functional
Summary of the method: (§2)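 HGC-27 cells (1.0 × 10⁶ per 60 mm dish) were treated 24 h with 0.1% DMSO or compound (0.1, 0.5, 1 μM). Cells were stained with Annexin V-FITC in HEPES/NaCl/CaCl₂ binding buffer (pH 7.4) for 15 min at room temperature, then with PI for 10 min. About 10 000 events were acquired by flow cytometry to give viable, early apoptotic, late apoptotic and necrotic fractions.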

HGC-27 [5] = assay: Induction of apoptosis in human HGC-27 cells assessed as viable cells level at 0.5 uM incubated for 24 hrs by propidium iode and annexin V-FITC staining based flow cytometry (reference value: 96.0%); type: functional; summary of the method: as §2
HGC-27 [6] = assay: Induction of apoptosis in human HGC-27 cells assessed as early apoptotic cells level at 1 uM incubated for 24 hrs by propidium iode and annexin V-FITC staining based flow cytometry (reference value: 1.48%); type: functional; summary of the method: as §2
HGC-27 [7] = assay: Induction of intracellular ROS generation in human HGC-27cells incubated for 24 hrs by DCFH-DA staining-based flow cytometric analysis; type: functional, cell-based; conditions: dose 0.1-1 µM
Summary of the method: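 HGC-27 cells (5.0 × 10⁵ per well) were treated 24 h with compound (0.1, 0.5, 1 μM) or 0.1% DMSO. Harvested cells were loaded with 10 μM DCFH-DA in PBS for 20 min at 37 °C. Green fluorescence intensity was measured by flow cytometry.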

HGC-27 [8] = assay: Induction of apoptosis in human HGC-27 cells assessed as viable cells level at 1 uM incubated for 24 hrs by propidium iode and annexin V-FITC staining based flow cytometry (reference value: 96.0%); type: functional; summary of the method: as §2
HGC-27 [9] = assay: Induction of apoptosis in human HGC-27 cells assessed as early apoptotic cells level at 0.5 uM incubated for 24 hrs by propidium iode and annexin V-FITC staining based flow cytometry (reference value: 1.48%); type: functional; summary of the method: as §2
HGC-27 [10] = assay: Induction of apoptosis in human HGC-27 cells assessed as necrotic cells level at 0.5 uM incubated for 24 hrs by propidium iode and annexin V-FITC staining based flow cytometry (reference value: 1.64%); type: functional; summary of the method: as §2
HGC-27 [11] = assay: Antiinvasive activity against human HGC-27 cells assessed as reduction in cell invasion at 0.1 to 1 measured after 24 hrs by transwell invasion assay; type: functional, cell-based
Summary of the method: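 Transwell inserts (12 μm pore) were precoated with Matrigel. HGC-27 cells at 5 × 10⁵ cells/mL were placed in the upper well in serum-free medium with compound (0.1, 0.5, 1 μM). The lower chamber held RPMI-1640 with 10% FBS. After 24 h at 37 °C, invaded cells were methanol-fixed and stained with 0.1% crystal violet. Cells were counted in three random fields; three independent experiments, mean ± SD.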

HGC-27 [12] = assay: Induction of apoptosis in human HGC-27 cells assessed as necrotic cells level at 0.1 uM incubated for 24 hrs by propidium iode and annexin V-FITC staining based flow cytometry (reference value: 1.64%); type: functional; summary of the method: as §2
HUVEC [13] = assay: Cytotoxicity against HUVEC cells at 1 to 5 uM after 72 hrs by MTT assay; type: cell-based; conditions: human, dose 1-5 µM
Summary of the method: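 HUVECs grown in ECM with 1% ECGS and 10% FBS were seeded at 5 × 10³ per well and attached 24 h. Cells were exposed to compound at 1, 2.5 and 5 μM for 72 h at 37 °C. Viability was read by MTT: 4 h incubation, DMSO solubilization, absorbance at 490 nm.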

HGC-27 [14] = assay: Antimigratory activity against human HGC-27 cells assessed as reduction in cell migration measured after 24 hrs by crystal violet staining microscopy based transwell migration assay; type: functional; conditions: dose 0.1-1 µM
HGC-27 [15] = assay: Inhibition of colony formation in human HGC-27 cells at 1 uM after 12 days by crystal violet staining based assay; type: functional; conditions: HGC-27, 288 h, time 12 day
Summary of the method: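 HGC-27 cells (500/well, 6-well plates) attached 24 h at 37 °C, then kept 12 days in medium with compound (0.1, 0.5, 1 µM), 0.1% DMSO vehicle or 5 µM sorafenib. Washed with cold PBS, methanol-fixed, stained 0.1% crystal violet 30 min; colonies >50 cells photographed and counted.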

HGC-27 [16] = assay: Inhibition of cell migration at human HGC-27 cells measured up to 24 hrs by microscopic based wound healing assay; type: functional; conditions: dose 0.1-1 µM, time hrs <=24
Summary of the method: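 HGC-27 grown to 80–90% confluence in 6-well plates, serum-starved 12 h, scratched with 200 µL tip (~1 mm lane). Washed, then given complete medium alone or with compound (0.1, 0.5, 1 µM) or sorafenib positive control. Imaged by inverted microscope at 0, 6 and 24 h; relative scratch closure quantified; mean ± SD, three independent experiments.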

HGC-27 [17] = assay: Induction of apoptosis in human HGC-27 cells assessed as late apoptotic cells level incubated for 24 hrs by propidium iode and annexin V-FITC staining based flow cytometry; type: functional, cell-based; conditions: dose 0.1-1 µM; summary of the method: as §2
HGC-27 [18] = assay: Antimigratory activity against human HGC-27 cells assessed as number of migration cells at 1 uM measured after 24 hrs by transwell migration assay (reference value: 320); type: functional
A549 = assay: Antiproliferative activity against human A549 cells assessed as cell growth inhibition after 72 hrs by MTT assay; type: functional, cell-based; conditions: A549, 72 h; summary of the method: as §1
[19] = target: T1, Vascular endothelial growth factor receptor 2; assay: Inhibition of VEGFR2 (unknown origin) incubated for 10 mins followed by kinase substrate addition and measured after 30 mins by caliper mobility shift assay

T1 sequence (P35968 whole entry): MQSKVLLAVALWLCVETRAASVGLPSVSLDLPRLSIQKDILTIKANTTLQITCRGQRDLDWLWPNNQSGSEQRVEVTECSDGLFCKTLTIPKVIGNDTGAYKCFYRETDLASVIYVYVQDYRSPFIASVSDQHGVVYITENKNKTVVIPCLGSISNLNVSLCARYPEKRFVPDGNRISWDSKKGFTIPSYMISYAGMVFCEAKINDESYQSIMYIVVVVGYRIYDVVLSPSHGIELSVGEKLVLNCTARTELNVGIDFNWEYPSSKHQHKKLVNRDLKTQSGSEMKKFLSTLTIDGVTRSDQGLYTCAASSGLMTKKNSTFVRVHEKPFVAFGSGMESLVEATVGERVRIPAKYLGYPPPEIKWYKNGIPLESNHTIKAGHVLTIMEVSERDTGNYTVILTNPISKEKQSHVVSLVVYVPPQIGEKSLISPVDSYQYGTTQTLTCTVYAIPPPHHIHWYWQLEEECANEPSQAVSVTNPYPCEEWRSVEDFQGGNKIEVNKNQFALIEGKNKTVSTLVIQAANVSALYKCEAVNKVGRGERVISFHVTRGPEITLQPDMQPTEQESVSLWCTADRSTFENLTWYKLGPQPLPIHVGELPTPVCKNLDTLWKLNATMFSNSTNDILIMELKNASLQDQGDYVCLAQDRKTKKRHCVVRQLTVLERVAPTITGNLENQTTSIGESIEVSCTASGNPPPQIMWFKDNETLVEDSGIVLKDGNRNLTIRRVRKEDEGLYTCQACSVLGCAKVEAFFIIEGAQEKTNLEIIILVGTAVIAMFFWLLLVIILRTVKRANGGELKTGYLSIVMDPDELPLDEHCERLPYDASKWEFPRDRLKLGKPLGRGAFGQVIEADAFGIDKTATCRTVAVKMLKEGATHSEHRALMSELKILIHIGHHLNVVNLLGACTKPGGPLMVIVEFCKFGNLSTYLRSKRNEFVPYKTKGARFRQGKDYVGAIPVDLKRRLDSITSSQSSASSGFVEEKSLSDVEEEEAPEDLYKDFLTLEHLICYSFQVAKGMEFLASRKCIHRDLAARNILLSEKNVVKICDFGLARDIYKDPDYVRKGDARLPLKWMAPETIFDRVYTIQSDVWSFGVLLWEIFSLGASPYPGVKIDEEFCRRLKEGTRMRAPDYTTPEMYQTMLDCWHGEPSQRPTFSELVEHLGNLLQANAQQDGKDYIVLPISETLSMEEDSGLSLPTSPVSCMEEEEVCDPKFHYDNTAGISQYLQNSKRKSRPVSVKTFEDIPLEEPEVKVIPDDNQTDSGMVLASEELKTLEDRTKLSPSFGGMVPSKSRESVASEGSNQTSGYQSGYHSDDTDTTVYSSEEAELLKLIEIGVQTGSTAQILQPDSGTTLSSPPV

## CC(=O)Nc1n[nH]c2cc(-c3cnn(CC(=O)Nc4ccc(C)c(C(F)(F)F)c4)c3)ccc12
[1]
  inhibition: Dose-Dependent Effect
HGC-27 [2]
  IC50: 360 nM
HUVEC [3]
  Activity: Active
HGC-27 [4]
  Activity: 9.59%
HGC-27 [5]
  Activity: 69.7%
HGC-27 [6]
  Activity: 11.8%
HGC-27 [7]
  Activity: Dose-Dependent Effect
HGC-27 [8]
  Activity: 61.6%
HGC-27 [9]
  Activity: 8.35%
HGC-27 [10]
  Activity: 10.8%
HGC-27 [11]
  inhibition: Dose-Dependent Effect
HGC-27 [12]
  Activity: 2.12%
HUVEC [13]
  Activity: Non-Toxic
HGC-27 [14]
  inhibition: Dose-Dependent Effect
HGC-27 [15]
  inhibition at 1 µM: 100%
HGC-27 [16]
  inhibition: Dose-Dependent Effect
HGC-27 [17]
  Activity: Dose-Dependent Effect
HGC-27 [18]
  Activity: 22
A549
  IC50: 4310 nM
[19]
  IC50: 1.6 nM
